Assay results taken from ChEMBL document CHEMBL1126182, “Antibacterials. synthesis and structure-activity studies of 3-aryl-2-oxooxazolidines. 4. Multiply-substituted aryl derivatives” (1992).
Values after ≈ are worked out from the molar mass of the structure shown.

How the values were obtained:
Staphylococcus aureus = experiment: Antibacterial activity against Staphylococcus aureus SFCO-1a cell line.; assay type: functional
Method in brief: (§1)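 MIC by microtiter broth dilution. For racemic samples, the measured MIC was divided by two, since only one oxazolidinone enantiomer is antibacterial.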

Enterococcus faecalis = experiment: Antibacterial activity against Enterococcus faecalis STCO-19; assay type: functional; method in brief: as §1

Row | SMILES | MIC (Staphylococcus aureus) | MIC (Enterococcus faecalis)
1 | CC(=O)NCC1CN(c2cccc(I)c2)C(=O)O1 (stereo unspecified) | 64 µg/mL (≈ 178 µM) | 128 µg/mL (≈ 355 µM)
2 | CC(=O)NCC1CN(c2ccc(C(C)=O)c(O)c2)C(=O)O1 (stereo unspecified) | 2 µg/mL (≈ 6.84 µM) | 2 µg/mL (≈ 6.84 µM)
3 | CC(=O)NC[C@H]1CN(c2ccc3c(c2)CCC3)C(=O)O1 | 2 µg/mL (≈ 7.29 µM) | 4 µg/mL (≈ 14.6 µM)
4 | CSc1ccc(N2CC(CNC(C)=O)OC2=O)cc1[N+](=O)[O-] (stereo unspecified) | 8 µg/mL (≈ 24.6 µM) | 8 µg/mL (≈ 24.6 µM)
5 | CC(=O)NCC1CN(c2cccc([N+](=O)[O-])c2)C(=O)O1 (stereo unspecified) | 4 µg/mL (≈ 14.3 µM) | 4 µg/mL (≈ 14.3 µM)
6 | CC(=O)NCC1CN(c2cccc(Cl)c2)C(=O)O1 (stereo unspecified) | 64 µg/mL (≈ 238 µM) | 128 µg/mL (≈ 476 µM)
7 | C#Cc1ccc(N2C[C@H](CNC(C)=O)OC2=O)c(F)c1 | 128 µg/mL (≈ 463 µM) | 128 µg/mL (≈ 463 µM)
8 | CSc1cc(N2CC(CNC(C)=O)OC2=O)ccc1C(C)=O (stereo unspecified) | > 128 µg/mL | > 128 µg/mL
9 | CC(=O)NC[C@H]1CN(c2ccc(C(C)=O)cc2F)C(=O)O1 | 32 µg/mL (≈ 109 µM) | 32 µg/mL (≈ 109 µM)
10 | COc1cc(OC)cc(N2CC(CNC(C)=O)OC2=O)c1 (stereo unspecified) | > 128 µg/mL | > 128 µg/mL
11 | CC(=O)NCC1CN(c2ccccc2)C(=O)O1 (stereo unspecified) | 128 µg/mL (≈ 546 µM) | 128 µg/mL (≈ 546 µM)
12 | CC(=O)NCC1CN(c2c(F)cc(C(C)=O)cc2F)C(=O)O1 (stereo unspecified) | > 128 µg/mL | > 128 µg/mL
13 | CC(=O)NC[C@H]1CN(c2ccc(C(C)=O)c(C)c2)C(=O)O1 | 1 µg/mL (≈ 3.44 µM) | 1 µg/mL (≈ 3.44 µM)
14 | CC(=O)NCC1CN(c2cccc(F)c2)C(=O)O1 (stereo unspecified) | 32 µg/mL (≈ 127 µM) | 32 µg/mL (≈ 127 µM)
15 | CCCc1cc(N2CC(CNC(C)=O)OC2=O)ccc1C(C)=O (stereo unspecified) | > 128 µg/mL | > 128 µg/mL
16 | CC(=O)NCC1CN(c2ccc(C(C)=O)c(F)c2)C(=O)O1 (stereo unspecified) | 1 µg/mL (≈ 3.4 µM) | 2 µg/mL (≈ 6.8 µM)
17 | CC(=O)NCC1CN(c2ccc(C(C)=O)c(Cl)c2)C(=O)O1 (stereo unspecified) | 2 µg/mL (≈ 6.44 µM) | 2 µg/mL (≈ 6.44 µM)
18 | CC(=O)NCC1CN(c2ccc(C(C)=O)c(N)c2)C(=O)O1 (stereo unspecified) | 4 µg/mL (≈ 13.7 µM) | 4 µg/mL (≈ 13.7 µM)
19 | CC(=O)NCC1CN(c2cccc(C)c2)C(=O)O1 (stereo unspecified) | 32 µg/mL (≈ 129 µM) | 32 µg/mL (≈ 129 µM)
20 | CC(=O)NC[C@H]1CN(c2ccc3ccccc3c2)C(=O)O1 | 4 µg/mL (≈ 14.1 µM) | 8 µg/mL (≈ 28.1 µM)
21 | COc1cc(N2CC(CNC(C)=O)OC2=O)ccc1C(C)=O (stereo unspecified) | > 128 µg/mL | > 128 µg/mL
22 | CC(=O)NCC1CN(c2cccc(N)c2)C(=O)O1 (stereo unspecified) | > 128 µg/mL | > 128 µg/mL
23 | CC(=O)NC[C@H]1CN(c2ccc3[nH]ccc3c2)C(=O)O1 | > 128 µg/mL | > 128 µg/mL
24 | CSc1cccc(N2CC(CNC(C)=O)OC2=O)c1 (stereo unspecified) | 16 µg/mL (≈ 57.1 µM) | 16 µg/mL (≈ 57.1 µM)

Row | SMILES | MIC (Staphylococcus aureus) | MIC (Enterococcus faecalis)
25 | CCCc1ccc(N2C[C@H](CNC(C)=O)OC2=O)cc1 | 2 µg/mL (≈ 7.24 µM) | 4 µg/mL (≈ 14.5 µM)
26 | CC(=O)NCC1CN(c2cccc(Br)c2)C(=O)O1 (stereo unspecified) | 16 µg/mL (≈ 51.1 µM) | 64 µg/mL (≈ 204 µM)
27 | CC(=O)NCC1CN(c2cccc([S+](C)[O-])c2)C(=O)O1 (stereo unspecified) | > 128 µg/mL | > 128 µg/mL
28 | CC(=O)NCC1CN(c2ccc([S+](C)[O-])c([N+](=O)[O-])c2)C(=O)O1 (stereo unspecified) | 8 µg/mL (≈ 23.4 µM) | 8 µg/mL (≈ 23.4 µM)
29 | CCCc1cccc(N2CC(CNC(C)=O)OC2=O)c1 (stereo unspecified) | 64 µg/mL (≈ 232 µM) | 128 µg/mL (≈ 463 µM)
30 | CCc1cc(N2CC(CNC(C)=O)OC2=O)ccc1C(C)=O (stereo unspecified) | 16 µg/mL (≈ 52.6 µM) | 8 µg/mL (≈ 26.3 µM)
31 | CC(=O)NC[C@H]1CN(c2ccc([N+](=O)[O-])cc2[N+](=O)[O-])C(=O)O1 | > 128 µg/mL | > 128 µg/mL
32 | CC(=O)NC[C@H]1CN(c2ccc(C)c(C)c2)C(=O)O1 | 8 µg/mL (≈ 30.5 µM) | 16 µg/mL (≈ 61 µM)
33 | CC(=O)NCC1CN(c2cc(C)cc(C)c2)C(=O)O1 (stereo unspecified) | > 128 µg/mL | > 128 µg/mL
34 | CC(=O)NCC1CN(c2ccc([S+](C)[O-])c(C)c2)C(=O)O1 (stereo unspecified) | 8 µg/mL (≈ 25.8 µM) | 8 µg/mL (≈ 25.8 µM)
35 | COc1cc([N+](=O)[O-])ccc1N1C[C@H](CNC(C)=O)OC1=O | > 128 µg/mL | > 128 µg/mL
36 | CC(=O)NCC1CN(c2ccc(C(C)=O)c(I)c2)C(=O)O1 (stereo unspecified) | 32 µg/mL (≈ 79.6 µM) | 32 µg/mL (≈ 79.6 µM)
37 | CC(=O)NCC1CN(c2cccc(S(C)(=O)=O)c2)C(=O)O1 (stereo unspecified) | > 128 µg/mL | > 128 µg/mL
38 | COc1cccc(N2CC(CNC(C)=O)OC2=O)c1 (stereo unspecified) | 64 µg/mL (≈ 242 µM) | 64 µg/mL (≈ 242 µM)
39 | CC(=O)NCC1CN(c2ccc(C(C)=O)c([S+](C)[O-])c2)C(=O)O1 (stereo unspecified) | > 128 µg/mL | > 128 µg/mL
40 | COc1ccc([N+](=O)[O-])cc1N1C[C@H](CNC(C)=O)OC1=O | > 128 µg/mL | > 128 µg/mL
41 | CC(=O)NCC1CN(c2ccc([S+](C)[O-])cc2)C(=O)O1 (stereo unspecified) | 4 µg/mL (≈ 13.5 µM) | 4 µg/mL (≈ 13.5 µM)
42 | CSc1ccc(N2CC(CNC(C)=O)OC2=O)cc1 (stereo unspecified) | 4 µg/mL (≈ 14.3 µM) | 4 µg/mL (≈ 14.3 µM)
43 | CC(=O)NCC1CN(c2ccc(C(C)=O)c(S(C)(=O)=O)c2)C(=O)O1 (stereo unspecified) | > 128 µg/mL | > 128 µg/mL
44 | CC(=O)NCC1CN(c2ccc(C(C)=O)c(Br)c2)C(=O)O1 (stereo unspecified) | 4 µg/mL (≈ 11.3 µM) | 8 µg/mL (≈ 22.5 µM)
45 | CCc1cccc(N2CC(CNC(C)=O)OC2=O)c1 (stereo unspecified) | 16 µg/mL (≈ 61 µM) | 16 µg/mL (≈ 61 µM)
46 | CC(=O)NCC1CN(c2cccc(O)c2)C(=O)O1 (stereo unspecified) | > 128 µg/mL | > 128 µg/mL
47 | CC(=O)NC[C@H]1CN(c2ccc(C(C)=O)cc2)C(=O)O1 [DUP-721] | 0.5 µg/mL (≈ 1.81 µM) | 1 µg/mL (≈ 3.62 µM)
48 | CC(=O)NC[C@H]1CN(c2ccc3c(c2)CCC3=O)C(=O)O1 [PNU-82965] | 2 µg/mL (≈ 6.94 µM) | 2 µg/mL (≈ 6.94 µM)
